# Activity calls are given as the source filed them. The rule behind the calls is not given here.
# Key:
# K562 = assay: Cytotoxicity against human K562 cells by MTT assay; format: functional, cell-based
# A549 = assay: Cytotoxicity against human A549 cells by MTT assay; format: functional, cell-based
# HeLa = assay: Cytotoxicity against human HeLa cells by MTT assay; format: functional, cell-based
# HCT-116 = assay: Cytotoxicity against human HCT116 cells by MTT assay; format: functional, cell-based
# MCF7 = assay: Cytotoxicity against human MCF7 cells by MTT assay; format: functional, cell-based
# Nucleic Acid [1] = assay: Binding affinity to calf thymus DNA assessed as hyperchromic effect at 10 uM by UV-Vis spectrophotometric analysis; format: nucleic-acid assay; conditions: Bos taurus, in the assay text read “hypochromic” for “hyperchromic”
# In short: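 Its concentration was set by absorption at 260 nm (6600 M⁻¹ cm⁻¹), and it was stored at 4 °C and used within 4 days. UV–vis absorption spectra of compound (10) were recorded in 20 mM Tris–HCl, pH 7.5, 25 °C, with ct-DNA increasing from 0 to 160.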
# Nucleic Acid [2] = assay: Binding affinity to calf thymus DNA by fluorescence quenching technique; format: nucleic-acid assay; conditions: Bos taurus
# In short: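 Calf thymus DNA was prepared as in line 1. Compound was held at 10 while ct-DNA was titrated at 0, 10, 20, 40, 60, 80, 100, 120, 140 and 160 in 20 mM Tris–HCl, pH 7.5. Solutions were equilibrated for 1 day at 25 °C in the dark, and fluorescence emission was recorded. Kb was fitted to a single-site quenching equation.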
Structure (SMILES),IC50 (K562),IC50 (A549),IC50 (HeLa),IC50 (HCT-116),IC50 (MCF7),Activity (Nucleic Acid [1]),Kb (Nucleic Acid [2])
Cc1ccc([Se]CCNc2ccc3c4c(cccc24)C(=O)N(CCN(C)C)C3=O)cc1,21.3 µM,21 µM,> 25 µM,20 µM,19.3 µM,–,–
CN(C)CCN1C(=O)c2cccc3c(NCC[Se]c4ccc(OC(F)(F)F)cc4)ccc(c23)C1=O,9.4 µM,14.4 µM,> 25 µM,9.9 µM,16.4 µM,–,–
CN(C)CCN1C(=O)c2cccc3c(NCCSc4ccccc4)ccc(c23)C1=O,11.2 µM,18 µM,15.1 µM,16.4 µM,19.1 µM,Active,8.26 ×10⁴ /M
CN(C)CCN1C(=O)c2cccc3c(NCC[Se]c4ccccc4)ccc(c23)C1=O,11.7 µM,17.4 µM,16.8 µM,19.5 µM,18.2 µM,Active,2.43 ×10⁴ /M
CN(C)CCN1C(=O)c2cccc3cc(N)cc(c23)C1=O [AMONAFIDE],> 50 µM,–,–,–,–,–,–
CCN(CC)CCN1C(=O)c2cccc3c(NCC[Se]c4ccccc4)ccc(c23)C1=O,8.9 µM,10.7 µM,15.5 µM,14.6 µM,11.9 µM,–,–
CN(C)CCN1C(=O)c2cccc3c(N4CC[Se]CC4)ccc(c23)C1=O,5.3 µM,8.7 µM,5.6 µM,5.4 µM,5.3 µM,–,–
CCCCN1C(=O)c2cccc3c(NCC[Se]c4ccccc4)ccc(c23)C1=O,> 25 µM,> 25 µM,> 25 µM,> 25 µM,> 25 µM,–,–
COc1ccc([Se]CCNc2ccc3c4c(cccc24)C(=O)N(CCN(C)C)C3=O)cc1,16.6 µM,22.3 µM,17.9 µM,17.6 µM,18.3 µM,–,–
CCCCCCCCN1C(=O)c2cccc3c(NCC[Se]c4ccccc4)ccc(c23)C1=O,18.7 µM,20.6 µM,16.7 µM,18.1 µM,11.6 µM,–,–
